Cardio protect: cardioprotection against H2O2-induced cell death, primary screen, uHTS, H9c2 cells, ATPLite luminescence; H9c2 cardiomyocytes, H2O2 injury protection, 2 h; protection from H2O2 cell death, % at 20 µM; actives 0.63% (n = 360,000); AID 588492, 2011;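 active = compounds giving at least 50% protection of heart cells from peroxide-induced death in the single-dose screen, raw or plate-pattern-corrected value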;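 note: 0% = DMSO wells with peroxide and 100% = DMSO wells without peroxide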
SENP1 inh: human SENP1 catalytic domain inhibitors, primary screen, biochemical, FRET, uHTS. inhibition, % at 10 µM. actives 0.21% (n = 360,000). AID 624204, 2012. recombinant SENP1 catalytic domain, CyPet-SUMO1-YPet FRET cleavage;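 active = inhibition at least 30% at 10 µM, raw YFP signal under a set limit, fluorescence ratio 0.5 to 1.5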;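 note: 0% = enzyme with DMSO and 100% = no enzyme wells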
Target sequence (Q9P0U3 419-644 limits assumed): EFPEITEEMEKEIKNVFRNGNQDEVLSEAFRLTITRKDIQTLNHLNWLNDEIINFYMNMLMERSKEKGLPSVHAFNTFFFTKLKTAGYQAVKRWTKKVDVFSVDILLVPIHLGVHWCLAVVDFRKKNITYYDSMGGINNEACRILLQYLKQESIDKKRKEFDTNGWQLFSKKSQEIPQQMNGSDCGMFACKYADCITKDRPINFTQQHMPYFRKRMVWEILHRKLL
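Assay system: hSENP1 catalytic domain, recombinant. Amount: SENP1 enzyme, 20 pM final. Schedule: 50 min reaction, RT, dark. Technique: FRET, CFP and YFP emission. Control set: no-enzyme wells low, DMSO-plus-enzyme wells high control.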
Arr AP2 block: inhibitors of beta-arrestin/AP2 binding, primary screen, biochemical, GPCR trafficking, flow cytometry; beta-arrestin 1 C-terminal peptide binding to AP2 beta2-adaptin appendage (human); FITC-arrestin peptide / GST-AP2 beads; AP2 beta2 appendage carries R879A mutation; inhibition, % at 10 µM; actives 0.31% (n = 340,000); AID 504490, 2011;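 active = inhibition above a set limit, near 3 SD of compounds lacking own fluorescence, cut at about 54% in these data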;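 note: plate controls were DMSO wells for no effect and 5 µM unlabelled arrestin peptide for full effect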
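System: GST-AP2 R879A glutathione beads. Medium: PBS with 0.05% Tween 20 and 0.1% BSA. Also added: FITC-arrestin peptide, 50 nM. Incubation: 12 min plus 1 h, RT. Measured by: high-throughput flow cytometry of beads, ex 488, em 535 nm. Evaluation: percent drop in bead-associated FITC signal.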
FAS-TE inh: FAS thioesterase domain inhibitors, primary screen, biochemical, fluorescence intensity, uHTS; inhibition, % at 15 µM; actives 0.67% (n = 360,000); AID 602261, 2012; recombinant FAS-TE, OMFH fluorogenic substrate, fluorescence endpoint;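 active = compounds whose normalised, plate-corrected inhibition of enzyme fluorescence in the single-dose primary screen is 50% or more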;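 note: 0% = DMSO with enzyme and 100% = substrate without enzyme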
iPSC survival up: enhancers of single-cell hiPSC survival, primary screen, ATPlite luminescence. 100% = ROCK inhibitor wells, 0% = DMSO. survival enhancement, % at 20 µM. actives 0.044% (n = 360,000). AID 602274, 2012; in the data active = survival enhancement above about 18%;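 note: cells exposed to compounds for 16 hours before the ATP read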
GRIN3A LBD mod: binders of NR3A ligand-binding domain, primary screen, biophysical, differential scanning fluorimetry, uHTS | Glutamate receptor ionotropic, NMDA 3A (GRIN3A) ligand-binding domain | NR3A LBD differential scanning fluorimetry, Tm shift; 0% = protein alone, 100% = glycine-bound protein | Tm shift relative to glycine control, % at 25 µM | actives 2.5% (n = 340,000) | AID 1259313, 2017;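 active = melting temperature shift of at least 10% of the positive control shift, at one fixed dose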
Arr AP2 CP1: inhibitors of arrestin peptide binding to AP2, confirmation, biochemical, cherry pick 1, flow cytometry beads | shares compounds with Arr AP2 block | GST-AP2 beads, FITC arrestin peptide binding; GST-fused beta2-adaptin appendage, R879A mutant | inhibition, % at 10 µM | actives 2% (n = 1,300);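 active = inhibition above a set limit, roughly 3 SD of non-fluorescent compound noise, cut at about 38% in these data; inactive = inhibition at or below that limit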;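 note: loss of bead fluorescence from 50 nM FITC arrestin peptide bound to appendage; 0% = negative control wells and 100% = excess unlabelled arrestin peptide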
GST GSH counter: GST-fluorescein capture on glutathione beads, confirmation, artefact control for arrestin-AP2 inhibitor project, biochemical, cherry pick 1, flow cytometry | actives 2% (n = 1,300) | GST-fluorescein binding to GSH beads, fluorescence, counter-screen | shares compounds with Arr AP2 block | inhibition, % at 10 µM | AID 588338, 2011;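 active = inhibition above 50%, about 3 SD of the inhibition seen with non-fluorescent compounds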;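 note: fluorescein maleimide labelled GST captured on 4 micron glutathione beads; higher means more loss of bead fluorescence from quenching or blocked binding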
* hit, by the source's call. Rows were chosen to be rich in hits. Some 4% of all compounds tested hit in one or more screens of this group.

For COC(=O)C[C@@H]1C=C[C@@H](NC(=O)CN(C)C)[C@@H](CO)O1 the results were SENP1 inh 2.5.
`COc1cccc(-n2nc3c(=S)[nH]nc(C)c3c2C)c1` gave Cardio protect 2.4, SENP1 inh -18.8, Arr AP2 block 85.1*, FAS-TE inh -7.4, iPSC survival up 1.4, GRIN3A LBD mod -1.9, Arr AP2 CP1 16.6 and GST GSH counter -3.5.
`CCOC(=O)CN(C(=O)COc1nc(-c2ccccc2)cc(C)c1C#N)c1ccc(C)cc1` gave Cardio protect 0.2, SENP1 inh 0.5, Arr AP2 block 0.4, FAS-TE inh 48.6, iPSC survival up 0.4 and GRIN3A LBD mod 0.2.
For Cc1ccccc1CNC(=O)c1csc([C@@H]2C[C@H](O)[C@@H](CO)O2)n1 the results were Cardio protect 8.8, SENP1 inh -0.8, FAS-TE inh -8.5 and iPSC survival up 3.3.
Screening Cc1ccc(S(=O)(=O)NC(=O)C2(C)CCN2C(=O)c2cccc(F)c2)nc1 (centres undefined) returned Cardio protect 2.2, SENP1 inh 0.7, FAS-TE inh -7.0 and iPSC survival up 3.8.
CC(C)Nc1nc(-c2cccnc2)nc(-c2ccc(Cl)cc2)c1C#N was read as Cardio protect -7.7, SENP1 inh 0.4, Arr AP2 block 12.0, FAS-TE inh 2.8, iPSC survival up 1.0 and GRIN3A LBD mod -1.0.
For Cc1cc2nc3ccc(N(C)C)cc3nc2cc1N the results were Cardio protect -12.8, SENP1 inh 71.8, Arr AP2 block 64.3*, FAS-TE inh -8.6, iPSC survival up -0.6, GRIN3A LBD mod -2.6, Arr AP2 CP1 44.3* and GST GSH counter 20.8.
For CCOc1ccc2nc(N(CCCN(C)C)C(=O)c3ccc4c(c3)CCCC4)sc2c1 the results were Cardio protect -11.8, SENP1 inh -0.6, Arr AP2 block 10.6, FAS-TE inh 11.6, iPSC survival up -0.3 and GRIN3A LBD mod 0.9.
COCC(=O)Nc1ncc(S(=O)(=O)c2ccc([N+](=O)[O-])cc2)s1 was read as Cardio protect -3.6, SENP1 inh 2.2, Arr AP2 block 20.6, FAS-TE inh 0.4, iPSC survival up 1.1 and GRIN3A LBD mod 0.5.
`O=C(N/N=C/c1c[nH]c2ccccc12)c1ccccc1Cl` gave Cardio protect 6.6, SENP1 inh -5.7, Arr AP2 block 3.6, FAS-TE inh 2.6, iPSC survival up -0.6 and GRIN3A LBD mod -0.7.
For Cc1ccc(CNC(=O)CCS(=O)(=O)c2ccc(C)cc2)cc1 the results were Cardio protect -4.1, SENP1 inh 2.9, Arr AP2 block 70.1*, FAS-TE inh -2.9, iPSC survival up -0.2, GRIN3A LBD mod 0.0, Arr AP2 CP1 -2.8 and GST GSH counter -5.0.

Assay outcomes as filed in PubChem BioAssay.
